Data: article PMC3764597 (Carbohydrate research, 2013)
Values joined by “and” are separate entries in the source; they are usually repeats but may differ in a detail not shown here. Identical values can stand only once. “Also recorded” adds a separate entry of the source. Like-named read-outs stand apart in the source and are kept apart here.

How the values were obtained:
[1] = MTS cytotoxicity assay in HaCaT cells; assay type: cell-based, human; conditions: human, HaCaT cells (spontaneously immortalized keratinocytes)
Method in brief: (§1)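 Cells kept in DMEM with 10% heat-inactivated newborn calf serum plus penicillin/streptomycin/amphotericin B at 37 °C, 5% CO₂. Seeded 5,000 per well. Compound in DMSO added at 1–1000 μM for 18 h, then MTS for 2 h. A490 read with A650 reference, medium+MTS background subtracted. Viability given as % of DMSO-treated cells, triplicates. CC₅₀ by linear regression of the two points bracketing 50%.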

[2] = Differential scanning calorimetry; assay type: physicochemical; conditions: DSC; for Transition temperature: 25 to 200 °C, 2.5 °C/min; for Enthalpy: phase transition, from integration of the thermograms
Method in brief: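 Dry surfactant (1.0–1.5 mg) sealed in hermetic aluminum pans against an empty sealed-pan reference. Instrument calibrated with indium for temperature and enthalpy. Scanned 25–200 °C at 2.5 °C/min. Transition enthalpies obtained by integrating the thermograms.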

[3] = MTS cytotoxicity assay in Hs27 cells; assay type: cell-based, human; conditions: human, Hs27 cells (foreskin fibroblasts)
Method in brief: as §1

[4] = test system: Jurkat cells; test: Apoptosis/necrosis assay, annexin V-FITC staining and flow cytometry; assay type: cell-based; conditions: 20 h incubation, compounds added at their CC50
[5] = MTS cytotoxicity assay in Jurkat cells; assay type: cell-based, human; conditions: human, Jurkat cells (acute leukemia T lymphocytes)
Method in brief: (§2)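 Jurkat cells kept in RPMI with 10% heat-inactivated FBS plus antibiotics at 37 °C, 5% CO₂. Seeded 25,000 per well. Compound in DMSO at 1–1000 μM for 16 h, then MTS for 4 h. A490 read with A650 reference, background-corrected. Viability normalized to DMSO controls, triplicates. CC₅₀ from regression line through the two viabilities nearest 50%.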

[6] = test system: HaCaT, Hs27 and Jurkat cells; test: MTS cytotoxicity assay, statements summarised over the cell lines; assay type: cell-based; conditions: for toxicity (MTS assay), in words: all three cell lines (HaCaT, Hs27, Jurkat), concentrations 1 to 1000 μM
[7] = cited from earlier work; for collapse pressure: room temperature; for "lift-off" temperature: linear alkanoic acids
[8] = test system: Spontaneously immortalized human keratinocytes (HaCaT); test: MTS cytotoxicity assay in HaCaT cells; assay type: cell-based; conditions: HaCaT cells, 18 h treatment then 2 h MTS, 1 to 1000 μM
Method in brief: as §1

[9] = test system: human Hs27 fibroblasts; test: MTS cytotoxicity assay in Hs27 cells; assay type: cell-based; conditions: Hs27 cells, 18 h treatment then 2 h MTS, 1 to 1000 μM
Method in brief: as §1

[10] = test system: Jurkat human T-cell lymphoblastic leukemia cells; test: MTS cytotoxicity assay in Jurkat cells; assay type: cell-based; conditions: Jurkat cells, 16 h treatment then 4 h MTS, 1 to 1000 μM
Method in brief: as §2

[11] = test system: human Hs27 fibroblasts; conditions: Hs27 cells, value of the previous study; cited from earlier work
[12] = test system: Jurkat human T-cell lymphoblastic leukemia cells; conditions: value of the previous study; cited from earlier work
[13] = test system: Spontaneously immortalized human keratinocytes (HaCaT); conditions: HaCaT cells, value of the previous study; cited from earlier work
[14] = Langmuir monolayer compression isotherms at the air-water interface; assay type: physicochemical; conditions: for formation of stable monolayers at the air-water interface: 14 °C, 150 mM NaCl / 1.5 mM CaCl2 subphase; for "lift-off" temperature: πtrans versus temperature extrapolated to zero surface pressure
Method in brief: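 Subphase was 150 mM NaCl plus 1.5 mM CaCl₂ in purified water (pH 7.0), held at set temperatures by circulating bath, with impurities vacuumed off. Spread 50 μL of 1.662 mM surfactant in dichloromethane:methanol 9:1, let solvent evaporate, then compressed symmetrically at 10 mm/min (7.5 cm²/min). Wilhelmy platinum plate. Limiting area by extrapolating linear condensed region to zero pressure. Three independent runs.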

[15] = insoluble monolayers at the air-water interface

In the case of CCCCCCCCn1cc(CO[C@@H]2OC[C@@H](O)[C@H](O)[C@H]2O)nn1 [Compound 5b, (1-Octyl-1H-1,2,3-triazol-4-yl)methyl β-D-xylopyranoside], the CC50 at 18 h [1] is reported as 890 ± 50 µM, the Transition temperature [2] is reported as 126.9 ± 0.8 °C and the Enthalpy [2] is reported as 7.41 ± 1.2 kcal/mol. For the same compound, the CC50 at 18 h [3] was 694 ± 3 µM, the “mode of cell death (viable, apoptotic, necrotic cells)” value [4] was “comparable with the positive controls for apoptosis” and the CC50 at 16 h [5] was 580 ± 60 µM.

Compound CCCCCCCCCCn1cc(CO[C@@H]2OC[C@@H](O)[C@H](O)[C@H]2O)nn1 [Compound 5c, (1-Decyl-1H-1,2,3-triazol-4-yl)methyl β-D-xylopyranoside] has a CC50 at 18 h [1] of 120 ± 30 µM, a Transition temperature [2] of 133.6 ± 0.1 °C and an Enthalpy [2] of 9.32 ± 0.48 kcal/mol. For the same compound, the “fold more toxic than 5b” value ([6]; in both Jurkat and HaCaT cells, from CC50 values) was “approximately 8 fold”, the CC50 at 18 h [3] was 180 ± 50 µM and the CC50 at 16 h [5] was 77 ± 9 µM.

In the case of 6-O-stearoyl galactopyranoside, the limiting molecular area [7, 15] is given as 32 Å^2 and the collapse pressure [7] is given as 66 mN/m.

Work on CCCCCCn1cc(CO[C@@H]2OC[C@@H](O)[C@H](O)[C@H]2O)nn1 [Compound 5a, (1-Hexyl-1H-1,2,3-triazol-4-yl)methyl β-D-xylopyranoside] yielded a CC50 at 18 h [1] of over 1000 µM, a Transition temperature [2] of 120.1 ± 0.8 °C and an Enthalpy [2] of 6.45 ± 0.96 kcal/mol. For the same compound, the “toxicity (MTS assay), in words” value [6] was “not toxic”, the CC50 at 18 h [3] was over 1000 µM and the CC50 at 16 h [5] was over 1000 µM.

For CCCCCCCCS[C@@H]1O[C@H](CO)[C@@H](O)[C@H](O)[C@H]1O [β-OTG, β-octyl thioglucopyranoside, reference compound], the CC50 [8] was 490 ± 60 µM, the CC50 [9] was 380 ± 30 µM and the CC50 [10] was 310 ± 40 µM.

For CCCCCCCCO[C@@H]1OC[C@@H](O)[C@H](O)[C@H]1O [β-OXP, β-octyl xylopyranoside], the CC50 [11] is given as 760 ± 50 µM, the CC50 [12] is given as 460 ± 13 µM and the CC50 [13] is given as 850 ± 30 µM.

In the case of 6-O-stearoyl glucopyranoside, the limiting molecular area [7, 15] is given as 44 Å^2 and the collapse pressure [7] is given as 43 mN/m.

For n-octyl glucosamine, the limiting molecular area ([7]; 25 °C) is listed as 48 Å^2/molecule.

In the case of O[C@@H]1[C@@H](O)[C@H](OCc2cn(CCC(F)(F)C(F)(F)C(F)(F)C(F)(F)C(F)(F)C(F)(F)F)nn2)OC[C@H]1O [Compound 5g, (1-(3,3,4,4,5,5,6,6,7,7,8,8,8-Tridecafluorooctyl)-1H-1,2,3-triazol-4-yl)methyl β-D-xylopyranoside], the CC50 at 18 h [1] is reported as over 1000 µM, the Transition temperature [2] is reported as 158 °C and 158.8 ± 0.2 °C and the Enthalpy [2] is reported as 10.8 ± 0.24 kcal/mol. For the same compound, the “toxicity (MTS assay), in words” value [6] was “not toxic; also recorded: no measurable inhibition of cell viability”, the CC50 at 18 h [3] was over 1000 µM and the CC50 at 16 h [5] was over 1000 µM.

For CCCCCCCCCCCCCC(=O)O [tetradecanoic acid], the “"lift-off" temperature” value [7] is listed as “approximately 7 °C”.

In the case of CCCCCCCCCCCCCCCC(=O)O [hexadecanoic acid], the “"lift-off" temperature” value [7] is given as about 26 °C.

With CCCCCCCCCCCCCCn1cc(CO[C@@H]2OC[C@@H](O)[C@H](O)[C@H]2O)nn1 [Compound 5e, (1-Tetradecyl-1H-1,2,3-triazol-4-yl)methyl β-D-xylopyranoside] the “formation of stable monolayers at the air-water interface” value [14] was “formed stable monolayers”, the “Atrans: mean molecular area at phase transition” value (“Atrans: mean molecular area” for short) ([14]; subphase 14 °C) was 68 Å^2/molecule and 68.5 ± 0.9 Å^2/molecule and the “π max: maximum surface pressure (collapse pressure)” value (“π max: maximum surface pressure” for short) ([14]; subphase 14 °C) was 64.1 ± 0.5 mN/m. The “π trans: surface pressure at phase transition” value (“π trans: surface pressure” for short) ([14]; subphase 14 °C) was 5.6 mN/m and 5.6 ± 0.2 mN/m, the “Atrans: mean molecular area” value ([14]; subphase 17 °C) was 53.6 ± 0.9 Å^2/molecule and the “π max: maximum surface pressure” value ([14]; subphase 17 °C) was 62.4 ± 1.4 mN/m. For the same compound, the “π trans: surface pressure” value ([14]; subphase 17 °C) was 11.3 ± 0.2 mN/m, the “Atrans: mean molecular area” value ([14]; subphase 22 °C) was 47.5 ± 0.2 Å^2/molecule and the “π max: maximum surface pressure” value ([14]; subphase 22 °C) was 59.4 ± 0.6 mN/m. The “π trans: surface pressure” value ([14]; subphase 22 °C) was 15.0 ± 0.1 mN/m, the “Atrans: mean molecular area” value ([14]; subphase 26 °C) was 42.1 ± 0.7 Å^2/molecule and the “π max: maximum surface pressure” value ([14]; subphase 26 °C) was 53.0 ± 2.0 mN/m. For the same compound, the “π trans: surface pressure” value ([14]; subphase 26 °C) was 20.9 ± 0.2 mN/m, the “Atrans: mean molecular area” value ([14]; subphase 30 °C) was 38 Å^2/molecule and 38.0 ± 1.2 Å^2/molecule and the “π max: maximum surface pressure” value ([14]; subphase 30 °C) was 47.0 ± 3.0 mN/m. The “π trans: surface pressure” value ([14]; subphase 30 °C) was 26 mN/m and 27.0 ± 0.5 mN/m, the “"lift-off" temperature” value [14] was 9.2 °C and the CC50 at 18 h [1] was over 1000 µM. The Transition temperature [2] was 134.7 ± 0.4 °C, the Enthalpy [2] was 9.8 ± 0.24 kcal/mol and the “toxicity (MTS assay), in words” value [6] was “not toxic”. For the same compound, the CC50 at 18 h [3] was over 1000 µM and the CC50 at 16 h [5] was over 1000 µM.

Compound CCCCCCCCCCCCn1cc(CO[C@@H]2OC[C@@H](O)[C@H](O)[C@H]2O)nn1 [Compound 5d, (1-Dodecyl-1H-1,2,3-triazol-4-yl)methyl β-D-xylopyranoside] has a CC50 at 18 h [1] of over 1000 µM, a Transition temperature [2] of 130.1 ± 0.2 °C and an Enthalpy [2] of 8.13 ± 0.48 kcal/mol. For the same compound, the CC50 at 18 h [3] was over 1000 µM and the CC50 at 16 h [5] was 26 ± 3 µM.

In the case of CCCCCCCCCCCCCCCCn1cc(CO[C@@H]2OC[C@@H](O)[C@H](O)[C@H]2O)nn1 [Compound 5f, (1-Hexadecyl-1H-1,2,3-triazol-4-yl)methyl β-D-xylopyranoside], the “formation of stable monolayers at the air-water interface” value [14] is reported as “formed stable monolayers”, the “Atrans: mean molecular area” value ([14]; subphase 22 °C) is reported as 84.0 ± 2.0 Å^2/molecule and the “π max: maximum surface pressure” value ([14]; subphase 22 °C) is reported as 64.0 ± 3.0 mN/m. For the same compound, the “π trans: surface pressure” value ([14]; subphase 22 °C) was 1.6 ± 0.2 mN/m, the “Atrans: mean molecular area” value ([14]; subphase 26 °C) was 70.0 ± 2.0 Å^2/molecule and the “π max: maximum surface pressure” value ([14]; subphase 26 °C) was 58.6 ± 0.8 mN/m. The “π trans: surface pressure” value ([14]; subphase 26 °C) was 6.8 ± 0.1 mN/m, the “Atrans: mean molecular area” value ([14]; subphase 30 °C) was 65.0 ± 2.0 Å^2/molecule and the “π max: maximum surface pressure” value ([14]; subphase 30 °C) was 53.6 ± 1.0 mN/m. For the same compound, the “π trans: surface pressure” value ([14]; subphase 30 °C) was 9.9 ± 0.1 mN/m, the “Atrans: mean molecular area” value ([14]; subphase 33 °C) was 61.0 ± 2.0 Å^2/molecule and the “π max: maximum surface pressure” value ([14]; subphase 33 °C) was 51.6 ± 0.4 mN/m. The “π trans: surface pressure” value ([14]; subphase 33 °C) was 11.6 ± 0.3 mN/m, the “Atrans: mean molecular area” value ([14]; subphase 37 °C) was 51 Å^2/molecule and 51.2 ± 0.9 Å^2/molecule and the “π max: maximum surface pressure” value ([14]; subphase 37 °C) was 48.0 ± 2.0 mN/m. For the same compound, the “π trans: surface pressure” value ([14]; subphase 37 °C) was 18 mN/m and 18.4 ± 0.4 mN/m, the “"lift-off" temperature” value [14] was 20.2 °C and the CC50 at 18 h [1] was over 1000 µM. The Transition temperature [2] was 134.9 ± 0.1 °C, the Enthalpy [2] was 10.5 ± 0.48 kcal/mol and the “toxicity (MTS assay), in words” value [6] was “not toxic”. It also gave a CC50 at 18 h [3] of over 1000 µM and a CC50 at 16 h [5] of over 1000 µM.

In the case of n-nonyl glucosamine, the limiting molecular area ([7]; 25 °C) is given as 46 Å^2/molecule.
